MT1-MMP act inh: blockers of MT1-MMP proenzyme processing, primary screen, HT1080 RFP-PRO-GFP cells, GFP/RFP fluorescence | GFP/RFP ratio fluorescence, overnight; percent of plate control window, DMSO zero | Matrix metalloproteinase-14 (Homo sapiens), P50281 | GFP/RFP ratio change, % at 20 µM | AID 651647, 2012 | 0.061% of 360,000 active;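 active means GFP/RFP ratio change of at least 30% with cell ATP level not reduced by more than half and red fluorescence within 50% of control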
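system = RFP-PRO-GFP reporter HT1080 cells | dosing = 20 µM single dose, 1% DMSO | timing = overnight cell settling, then overnight compound exposure, 37 °C, 5% CO2 | read-out basis = GFP/RFP fluorescence ratio | controls = DMSO and RFP-L50D-GFP cell wells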
DAGLB inhibitor: DAGLB lipase inhibitors, primary screen, biochemical, fluorescence, HTS; Diacylglycerol lipase-beta (Homo sapiens), Q8NCG7; 0.059% of 340,000 active; HEK293T DAGLB membrane lysate, EnzChek fluorogenic substrate; inhibition, % at 5.17 µM; AID 504411, 2011; in the data active means inhibition above about 34%;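 further: 0% = enzyme with vehicle and 100% = wells lacking enzyme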
ANO1 block: TMEM16A chloride channel inhibitors, primary screen, cell-based, HTS | 1.2% of 310,000 active | Anoctamin-1 (Mus musculus), Q8BHY3 | normalized B-score (activity score, 25-100; higher = stronger inhibition) at 10 µM | HEK293 TMEM16A/YFP iodide influx fluorescence, ionomycin;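 active means ratio plate-corrected score three or more library SD toward inhibition, starting fluorescence score within five deviations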;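 further: score derived from kinetic fluorescence span divided by baseline fluorescence per well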
Target sequence (Q8BHY3 whole entry, looked up): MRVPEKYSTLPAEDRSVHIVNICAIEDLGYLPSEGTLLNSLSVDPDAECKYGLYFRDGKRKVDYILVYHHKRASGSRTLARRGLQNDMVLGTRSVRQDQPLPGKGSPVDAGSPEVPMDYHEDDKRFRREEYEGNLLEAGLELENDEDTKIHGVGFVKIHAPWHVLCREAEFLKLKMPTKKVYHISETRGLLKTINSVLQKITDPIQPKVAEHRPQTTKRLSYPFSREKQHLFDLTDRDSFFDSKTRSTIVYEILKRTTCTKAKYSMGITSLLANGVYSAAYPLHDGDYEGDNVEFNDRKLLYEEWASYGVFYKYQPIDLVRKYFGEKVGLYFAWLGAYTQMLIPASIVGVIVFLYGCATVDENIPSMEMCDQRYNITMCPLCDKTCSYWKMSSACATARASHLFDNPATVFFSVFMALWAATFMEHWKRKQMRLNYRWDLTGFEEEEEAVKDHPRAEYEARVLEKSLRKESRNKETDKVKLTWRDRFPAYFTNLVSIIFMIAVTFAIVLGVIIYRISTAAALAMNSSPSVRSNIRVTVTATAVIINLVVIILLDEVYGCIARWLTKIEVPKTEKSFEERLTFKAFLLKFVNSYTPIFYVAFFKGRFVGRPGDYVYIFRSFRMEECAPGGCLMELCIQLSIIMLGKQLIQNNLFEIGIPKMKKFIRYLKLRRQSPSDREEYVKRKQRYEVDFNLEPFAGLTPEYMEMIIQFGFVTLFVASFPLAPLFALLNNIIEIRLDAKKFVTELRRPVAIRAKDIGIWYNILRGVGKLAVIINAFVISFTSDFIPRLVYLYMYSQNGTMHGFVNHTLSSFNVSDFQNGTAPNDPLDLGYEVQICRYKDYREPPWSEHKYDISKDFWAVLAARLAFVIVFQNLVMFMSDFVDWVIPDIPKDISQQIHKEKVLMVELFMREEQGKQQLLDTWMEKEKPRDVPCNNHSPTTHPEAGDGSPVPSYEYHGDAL
TMEM16A act: TMEM16A chloride channel activators or potentiators, primary screen, cell-based, HTS; Anoctamin-1 (Mus musculus), Q8BHY3; HEK293 TMEM16A/YFP-H148Q/I152L, iodide quench fluorescence; hits give low values; B-score at 10 µM; 0.3% of 340,000 active;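 active means fluorescence-ratio B-score plate-corrected deviation score at least 3 library SD below zero, with starting fluorescence score within 5 deviations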;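 further: channel opened by trigger with iodide after compound preincubation; score built on the fluorescence ratio of max minus min over baseline; more negative score means more quench and so TMEM16A activation or potentiation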
* = called active by the depositor; i = inactive; / = not tested or not shown. This is a sample that favours compounds with a hit; in the whole collection about 1.3% have one here.

SMILES	MT1-MMP act inh	DAGLB inhibitor	ANO1 block	TMEM16A act
COc1ccc(C(=O)NNC(=S)NC(=O)C(C)(C)C)cc1	2.7	1.2	25*	i
C=C(C)Cc1c(C)c(C#N)c2[nH]c3ccccc3n2c1=O	4.2	-2.4	i	i
CCCNC(=O)OC[C@H]1O[C@H](CCO/N=C/C[C@@H]2C=C[C@H](OC(C)=O)[C@@H](COC(C)=O)O2)C=C[C@@H]1Oc1ccc(OC)cc1	/	/	25*	/
O=C(CSc1nc(=O)n2ccccc2n1)N1CCC(Cc2ccccc2)CC1	-0.9	0.4	i	i
CC(C)CCN1CCN(Cc2ccc(C#CC(C)(C)O)s2)CC1CCO (stereo not given)	0.8	-0.3	i	-8.54*
O=C(COC(=O)CC(c1ccccc1)c1ccccc1)Nc1ccc(F)c(F)c1	/	/	100*	/
C=C(C(=O)c1ccccc1)C(CC(=O)c1ccccc1)c1ccccc1 (stereo not given)	-16.7	-4.4	100*	i
O=C1NCCOC(=O)[C@@H](Cc2ccc(F)cc2)C/C=C\C[C@@H]1CC(=O)N(CCO)Cc1ccccc1	6.9	-0.4	/	i
CC(C)(C)C(=O)NC(=S)NNC(=O)c1sc2ccccc2c1Cl	-10.1	0.7	100*	-11.8*
CCc1nn2cc(C(=O)c3cc(Cl)ccc3O)cnc2c1-c1ccc(F)cc1	-3.5	-1.4	100*	i
COc1ccc(CC2(CO)CCN(Cc3cc4ccccc4o3)CC2)cc1	1.9	-0.2	25*	i
CCOC(=O)c1c(CSC(=N)N)n(-c2ccc(C)cc2)c2cc(Br)c(OC(C)=O)cc12	-43.1	-5.5	100*	i
O=C(CSc1nc2ccccc2[nH]1)N1CCN(c2ccc(F)cc2)CC1	0.1	0.5	i	i
CCNC(=O)NC(=O)COC(=O)c1ccccc1SCC(=O)NC(=O)NCC	35.4*	1.2	i	i
CC1CC1C(=O)OCC(=O)NNC(=O)c1ccc([N+](=O)[O-])cc1 (stereo not given)	3.2	-1.0	/	i
O=C(COC(=O)c1ccco1)Nc1ccc([N+](=O)[O-])cc1Cl	0.3	-1.1	/	-25.7*
O=[N+]([O-])c1ccc(N=Nc2ccc(O)cc2O)cc1	1.3	2.0	100*	i
COC(=O)[C@]12CCCCC=C1N(Cc1ccc3c(c1)OCO3)C(=O)[C@H](CC(=O)N1CCSCC1)C2	-7.7	/	/	/
Cc1ccc(S(=O)(=O)NC(=O)c2ccc(-c3ccc(-c4ccccc4)cc3)o2)c(C)c1	/	/	100*	/
CN(C)C(=O)c1ccc(NC(=O)c2cccc(S(=O)(=O)N3CCN(Cc4ccccc4)CC3)c2)cc1	-6.5	1.1	/	i
O=C1CC(c2cccc([N+](=O)[O-])c2)c2ccc3ccccc3c2N1 (stereo not given)	2.9	4.7	25*	i
Cc1ccc(S(=O)(=O)NCc2ccc3c(c2)cc(C)n3C)cc1	40.0	6.0	i	i
O=C1NC(=S)/C(=C\c2ccc(-c3ccccc3Cl)o2)S1	-12.6	16.8	i	-5.8*
Cc1noc(C)c1COc1ccccc1C(=O)N1CCN(S(=O)(=O)c2ccc(C(C)C)cc2)CC1	-2.4	0.5	/	/
CCCOC(=O)c1ccc(Oc2cn[nH]c2-c2ccc(O)cc2O)cc1	-0.8	-2.5	i	i
SMILES	MT1-MMP act inh	DAGLB inhibitor	ANO1 block	TMEM16A act
CCC(C)(C)C1CCC2(CC1)NC(=O)N(CC(=O)N1CCN(C(=O)c3ccco3)CC1)C2=O (stereo not given)	2.4	-0.4	/	i
C[N+](C)(C)CCOC(N)=O	1.7	2.1	i	-5.71*
Cc1cc(C(=O)Cn2cnc3ccc(Cl)cc3c2=O)c(C)n1C1CC1	1.4	-1.7	/	/
COc1ccc(-c2csc(NC(=O)c3cccs3)c2C(=O)O)cc1OC	6.9	7.2	i	-40.8*
Cc1nc2ccc(NC(=O)c3ccc(Cl)c([N+](=O)[O-])c3)cc2s1	-1.8	0.2	i	i
CCC(=O)N[C@@H]1C=C[C@@H](CC(=O)NCc2ccccc2F)O[C@@H]1CO	-1.9	/	/	/
CC1CN(S(=O)(=O)c2cccc(C(=O)N(Cc3nnc(-c4ccccc4Cl)o3)C3CC3)c2)CC(C)O1 (stereo not given)	-2.9	0.4	i	i
CC(C)N(C(=O)c1nn(C)c2c1CSc1ccccc1-2)C1CCCCC1	2.1	-6.9	25*	i
COc1ccccc1C(=O)NNC(=S)NC(=O)c1cc(OC)c(OC)c(OC)c1	9.8	0.4	i	i
Cc1ccc(C(=O)C(c2ccccc2)N2Cc3ccccc3C2=N)cc1 (stereo not given)	-10.7	-2.9	100*	i
CC1CCN(CC(=O)Nc2ccc(N3CCCCCC3)cc2)CC1	0.1	3.9	i	i
CCOC(=O)c1sc(NC(=O)c2cccnc2)c(C#N)c1C	0.9	1.9	i	i
O=C(Nc1cccc(Cl)c1)c1cc(N=Nc2ccc([N+](=O)[O-])cc2Cl)ccc1O	107.7	16.4	100*	-5.68*
Cc1cccc(/C=C/C(=O)c2cc(Br)ccc(=O)c2O)c1	0.0	19.1	25*	i
Cc1ccc2cc(C#N)c(N3CCCN(S(=O)(=O)c4ccc(F)cc4)CC3)nc2c1	-16.9	-4.7	i	-9.57*
CCc1ccc([C@@H]2CC=C(C(=O)O)[C@H](c3cccc(Cl)c3)N2S(=O)(=O)c2ccc(C)cc2)cc1	-0.6	15.3	100*	i
O=C(CN1C(=O)c2ccccc2C1=O)C(O)CN1C(=O)c2ccccc2C1=O (stereo not given)	2.5	/	/	/
COC(=O)c1sc(NC(=S)NNC(=O)c2c(Br)c(C)nn2C)c(C(=O)OC)c1C	12.3	6.6	100*	i
O=C(N/N=C/c1sc(N2CCOCC2)nc1-c1ccccc1)c1ccccc1O	8.7	-0.2	100*	i
Cc1ccc(S(=O)(=O)C(C#N)c2nc3ccccc3nc2N2CCN(C)CC2)cc1 (stereo not given)	-26.0	5.2	i	i
COc1ccc(NC(=O)CN2C(=O)NC3(CCCCCC3)C2=O)cc1Cl	3.7	-0.6	/	i
COc1ccccc1C(CC(=O)c1ccccc1)C(=O)c1ccccc1 (stereo not given)	-1.6	/	/	/
O=[N+]([O-])c1ccc(Oc2ccc(S(=O)(=O)N3CCCCC3)cc2)cc1	-7.3	-10.8	25*	i
